Assay results published in ChEMBL document CHEMBL4196056, “Zirconium catalyzed synthesis of 2-arylidene Indan-1,3-diones and evaluation of their inhibitory activity against NS2B-NS3 WNV protease” (Eur J Med Chem, 2018).
Active and inactive are the calls of the source. No cut-off for these calls is given here.

Key:
West Nile virus [1] = test: Inhibition of recombinant West Nile virus NS2B-NS3 protease at 16 umol/L using pERTKR-AMC as substrate preincubated for 30 mins followed by substrate addition by fluorescence assay
How it was run: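 Single-point screen of purified, pre-activated recombinant WNV NS2B-NS3 at 1 ng µL-1 final, in 50 mmol L-1 Tris with 30% glycerol, pH 9.5, and 1% DMSO final. Enzyme and compound (16 µmol L-1 final) were held 30 min at 21-22 °C before pERTKR-AMC was added. Fluorescence (ex 360/em 460 nm) was read continuously, with buffer/DMSO as negative control. Triplicate wells in three independent experiments; one-way ANOVA.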

dengue virus type 2 = test: Antiviral activity against Dengue virus 2 infected in African green monkey Vero cells assessed as decrease in viral infection preincubated for 1 hr followed by cell addition and subsequent incubation for 1 hr and measured after 5 to 6 days by crystal violet staining-based assay; format: functional, organism-based
How it was run: (§1)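 Virucidal plaque-reduction format. Virus suspension (50-100 PFU) was mixed 1:1 with compound at 3, 6, 12, 25, 50 or 100 µmol L-1 and held 1 h at 37 °C. The mixture went onto Vero monolayers (8 x 10^5 cells/well) for 1 h adsorption with shaking, then a 3% CMC overlay in 2x DMEM with 2% FBS for 5-6 days. Cells were formaldehyde-fixed and crystal violet-stained, plaques were counted, and EC50 came from nonlinear regression.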

dengue virus type 4 = test: Antiviral activity against Dengue virus 4 infected in African green monkey Vero cells assessed as decrease in viral infection preincubated for 1 hr followed by cell addition and subsequent incubation for 1 hr and measured after 5 to 6 days by crystal violet staining-based assay; format: functional, organism-based; how it was run: as §1
dengue virus type 3 = test: Antiviral activity against Dengue virus 3 infected in African green monkey Vero cells assessed as decrease in viral infection preincubated for 1 hr followed by cell addition and subsequent incubation for 1 hr and measured after 5 to 6 days by crystal violet staining-based assay; format: functional, organism-based; how it was run: as §1
[2] = Non-competitive inhibition of recombinant West Nile virus NS2B-NS3 protease using pERTKR-AMC as substrate preincubated for 30 mins followed by substrate addition by Lineweaver-Burk plot analysis
How it was run: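 Kinetic series with WNV protease at 37.04 nmol L-1 (1 ng µL-1), inhibitor at 2, 4 and 8 µmol L-1, and pERTKR-AMC at five levels ([…] as printed). Fluorescence was read every 30 s in triplicate wells, and velocities (RFU/min) were computed for each substrate/inhibitor pair. Ki came from nonlinear enzyme-kinetics regression.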

[3] = Selectivity index, ratio of CC50 for African green monkey Vero cells to EC50 for Dengue virus 2 infected in African green monkey Vero cells; format: toxicity; conditions: Vero cells infected with Dengue virus 2, read-out: Ratio CC50/EC50
How it was run: (§2)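 Selectivity index calculated as CC50 from the 24 h Vero MTT assay divided by EC50 from the virucidal plaque-reduction assay for each DENV serotype.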

West Nile virus [4] = test: (§3) Inhibition of recombinant West Nile virus NS2B-NS3 protease using pERTKR-AMC as substrate preincubated for 30 mins followed by substrate addition by fluorescence assay
How it was run: (§4)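 Same protease format (1 ng µL-1 enzyme, Tris/30% glycerol pH 9.5, 30 min preincubation at 21-22 °C, pERTKR-AMC, ex 360/em 460 nm). Eight inhibitor concentrations spanning 66-0.5 µmol L-1 were tested, with reads every 30 s for 5 min. Triplicate wells in three independent experiments; IC50 from four-parameter nonlinear regression (Hill slope).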

[5] = as §3; how it was run: as §4
[6] = Selectivity index, ratio of CC50 for African green monkey Vero cells to EC50 for Dengue virus 1 infected in African green monkey Vero cells; format: toxicity; conditions: Vero cells infected with Dengue virus 1, read-out: Ratio CC50/EC50; how it was run: as §2
dengue virus type 1 = test: Antiviral activity against Dengue virus 1 infected in African green monkey Vero cells assessed as decrease in viral infection preincubated for 1 hr followed by cell addition and subsequent incubation for 1 hr and measured after 5 to 6 days by crystal violet staining-based assay; format: functional, organism-based; how it was run: as §1
[7] = Cytotoxicity against African green monkey Vero cells after 24 hrs by MTT assay; format: cell-based; conditions: chlorocebus sabaeus
How it was run: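 Vero cells (5 x 10^4/well) were exposed for 24 h at 37 °C to eight concentrations (4-1000 µmol L-1) in MEM with 2% FBS and 1% DMSO. MTT was added for 4 h, formazan was dissolved in DMSO, and absorbance was read at 550 nm. CC50 was derived by curve fitting.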

[8] = Selectivity index, ratio of CC50 for African green monkey Vero cells to EC50 for Dengue virus 3 infected in African green monkey Vero cells; format: toxicity; conditions: Vero cells infected with Dengue virus 3, read-out: Ratio CC50/EC50; how it was run: as §2
[9] = Selectivity index, ratio of CC50 for African green monkey Vero cells to EC50 for Dengue virus 4 infected in African green monkey Vero cells; format: toxicity; conditions: Vero cells infected with Dengue virus 4, read-out: Ratio CC50/EC50; how it was run: as §2

O=C1C(=Cc2ccc([N+](=O)[O-])cc2)C(=O)c2ccccc21
inhibition (West Nile virus [1]): inactive

COc1ccc(C=C2C(=O)c3ccccc3C2=O)cc1
inhibition (West Nile virus [1]): inactive

CN(C)c1ccc(C=C2C(=O)c3ccccc3C2=O)cc1
inhibition (West Nile virus [1]): inactive

O=C1C(=Cc2ccc3c(c2)OCO3)C(=O)c2ccccc21
inhibition (West Nile virus [1]): inactive

O=C1C(=Cc2ccc(F)cc2)C(=O)c2ccccc21
inhibition (West Nile virus [1]): inactive

O=C1C(=Cc2ccco2)C(=O)c2ccccc21
inhibition (West Nile virus [1]): inactive

O=C1C(=Cc2ccccc2)C(=O)c2ccccc21
inhibition (West Nile virus [1]): inactive

COc1cc(C=C2C(=O)c3ccccc3C2=O)ccc1O
inhibition (West Nile virus [1]): Active

COc1ccc(C=C2C(=O)c3ccccc3C2=O)cc1OC
inhibition (West Nile virus [1]): inactive

N#Cc1ccc(C=C2C(=O)c3ccccc3C2=O)cc1
inhibition (West Nile virus [1]): inactive

O=C1C(=Cc2ccc(Br)cc2)C(=O)c2ccccc21
inhibition (West Nile virus [1]): inactive

COc1cc(C=C2C(=O)c3ccccc3C2=O)cc(OC)c1O
inhibition (West Nile virus [1]): Active

COc1cc(C=C2C(=O)c3ccccc3C2=O)cc(OC)c1OC
inhibition (West Nile virus [1]): inactive

O=C1C(=Cc2ccc(O)cc2)C(=O)c2ccccc21
EC50 (dengue virus type 2): 39.2 µM | EC50 (dengue virus type 4): 55.9 µM | EC50 (dengue virus type 3): 21 µM | Ki [2]: 12.3 µM | selectivity ratio [3]: 2 | inhibition (West Nile virus [4]): Dose-dependent effect | IC50 [5]: 11 µM | selectivity ratio [6]: 2 | EC50 (dengue virus type 1): 46.6 µM | CC50 at 24 h [7]: 89.7 µM | inhibition (West Nile virus [1]): 41% | selectivity ratio [8]: 4 | selectivity ratio [9]: 2

COc1ccc(C=C2C(=O)c3ccccc3C2=O)cc1O
inhibition (West Nile virus [1]): Active

O=C1C(=Cc2ccc(O)c(O)c2)C(=O)c2ccccc21
EC50 (dengue virus type 2): 20.4 µM | EC50 (dengue virus type 4): 29.9 µM | EC50 (dengue virus type 3): 1.82 µM | Ki [2]: 1.25 µM | selectivity ratio [3]: 13 | inhibition (West Nile virus [4]): Dose-dependent effect | IC50 [5]: 3 µM | selectivity ratio [6]: 34 | EC50 (dengue virus type 1): 7.97 µM | CC50 at 24 h [7]: 268 µM | inhibition (West Nile virus [1]): 100% | selectivity ratio [8]: 147 | selectivity ratio [9]: 9
